“Also recorded” adds a separate entry of the source.
Legend:
[1] = Solubility as observed during preparation for assays; type: physicochemical
[2] = test system: NCI-60 human cancer cell lines; experiment: NCI-60 screening, whole panel; type: cell-based; details: 10 µM
human topo IIα [3] = biological target: T1, human topo IIα (Homo sapiens, UniProt P11388); experiment: Human topo IIα-mediated decatenation assay; type: biochemical; details: for IC50, topo IIα-mediated decatenation assay: average of two replicates
human topo IIα [4] = biological target: T1, human topo IIα; experiment: Human topoisomerase IIα-mediated relaxation assay; type: biochemical
wheatgerm topo I = experiment: Wheatgerm topo I unwinding assay; type: biochemical, wheat germ; details: 7.8, 15.6, 31.25, 125 μM
How it was run: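 Wheat germ topo I plasmid unwinding run in duplicate at 7.8, 15.6, 31.25 and 125 µM test compound, with the intercalator m-AMSA as positive control.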

human topo IIβ = human topo IIβ (Homo sapiens, UniProt Q02880); experiment: Human topo IIβ-mediated decatenation assay; type: biochemical
human topo IIα [5] = biological target: T1, human topo IIα; experiment: Human topoisomerase IIα-mediated cleavage assay; type: biochemical; details: 7.8-125 μM
[6] = biological target: ATPase domain of topo IIα (Homo sapiens, UniProt P11388); experiment: 1H STD NMR experiments; type: binding; details: protein:ligand ratio 1:100
How it was run: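 Runs were at 600 MHz, 25 °C, with a 100 ms T₁ρ filter. On-resonance saturation was at −0.727 ppm and off-resonance at 30 ppm. Saturation was 0.5 or 1 s depending on compound, with relaxation delay 4 or 1.5 s. Epitope maps come from STD amplification factors.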

U251 = experiment: NCI-60 screening; type: cell-based; details: Homo sapiens, U-251, read-out: inhibition of cell growth
SK-MEL-5 = experiment: NCI-60 screening; type: cell-based; details: Homo sapiens, SK-MEL-5, read-out: inhibition of cell growth
human topo IIα [7] = biological target: T1, human topo IIα; experiment: Human topo IIα competitive cleavage assay; type: biochemical; details: in the presence of 50 μM etoposide
human topo II = human topo II (Homo sapiens, UniProt P11388); experiment: Competitive ATPase assay; type: biochemical; details: IC50 versus ATP concentration
How it was run: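 NADH-coupled ATPase (pyruvate kinase/lactate dehydrogenase, phosphoenolpyruvate) with human topo II at 14 nM final and linear pBR322. Buffer was 20 mM Tris-HCl, 5 mM Mg acetate, 125 mM K acetate, 2 mM DTT, pH 7.9. Compound in DMSO went in before enzyme, then a 10–15 min OD340 pre-run. ATP was added at varying concentrations and OD340 followed for up to 30 min at 37 °C, in duplicate. Hydrolysis rates vs ATP gave IC50 at each ATP level.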

Sequence of human topo IIβ (Q02880 whole entry): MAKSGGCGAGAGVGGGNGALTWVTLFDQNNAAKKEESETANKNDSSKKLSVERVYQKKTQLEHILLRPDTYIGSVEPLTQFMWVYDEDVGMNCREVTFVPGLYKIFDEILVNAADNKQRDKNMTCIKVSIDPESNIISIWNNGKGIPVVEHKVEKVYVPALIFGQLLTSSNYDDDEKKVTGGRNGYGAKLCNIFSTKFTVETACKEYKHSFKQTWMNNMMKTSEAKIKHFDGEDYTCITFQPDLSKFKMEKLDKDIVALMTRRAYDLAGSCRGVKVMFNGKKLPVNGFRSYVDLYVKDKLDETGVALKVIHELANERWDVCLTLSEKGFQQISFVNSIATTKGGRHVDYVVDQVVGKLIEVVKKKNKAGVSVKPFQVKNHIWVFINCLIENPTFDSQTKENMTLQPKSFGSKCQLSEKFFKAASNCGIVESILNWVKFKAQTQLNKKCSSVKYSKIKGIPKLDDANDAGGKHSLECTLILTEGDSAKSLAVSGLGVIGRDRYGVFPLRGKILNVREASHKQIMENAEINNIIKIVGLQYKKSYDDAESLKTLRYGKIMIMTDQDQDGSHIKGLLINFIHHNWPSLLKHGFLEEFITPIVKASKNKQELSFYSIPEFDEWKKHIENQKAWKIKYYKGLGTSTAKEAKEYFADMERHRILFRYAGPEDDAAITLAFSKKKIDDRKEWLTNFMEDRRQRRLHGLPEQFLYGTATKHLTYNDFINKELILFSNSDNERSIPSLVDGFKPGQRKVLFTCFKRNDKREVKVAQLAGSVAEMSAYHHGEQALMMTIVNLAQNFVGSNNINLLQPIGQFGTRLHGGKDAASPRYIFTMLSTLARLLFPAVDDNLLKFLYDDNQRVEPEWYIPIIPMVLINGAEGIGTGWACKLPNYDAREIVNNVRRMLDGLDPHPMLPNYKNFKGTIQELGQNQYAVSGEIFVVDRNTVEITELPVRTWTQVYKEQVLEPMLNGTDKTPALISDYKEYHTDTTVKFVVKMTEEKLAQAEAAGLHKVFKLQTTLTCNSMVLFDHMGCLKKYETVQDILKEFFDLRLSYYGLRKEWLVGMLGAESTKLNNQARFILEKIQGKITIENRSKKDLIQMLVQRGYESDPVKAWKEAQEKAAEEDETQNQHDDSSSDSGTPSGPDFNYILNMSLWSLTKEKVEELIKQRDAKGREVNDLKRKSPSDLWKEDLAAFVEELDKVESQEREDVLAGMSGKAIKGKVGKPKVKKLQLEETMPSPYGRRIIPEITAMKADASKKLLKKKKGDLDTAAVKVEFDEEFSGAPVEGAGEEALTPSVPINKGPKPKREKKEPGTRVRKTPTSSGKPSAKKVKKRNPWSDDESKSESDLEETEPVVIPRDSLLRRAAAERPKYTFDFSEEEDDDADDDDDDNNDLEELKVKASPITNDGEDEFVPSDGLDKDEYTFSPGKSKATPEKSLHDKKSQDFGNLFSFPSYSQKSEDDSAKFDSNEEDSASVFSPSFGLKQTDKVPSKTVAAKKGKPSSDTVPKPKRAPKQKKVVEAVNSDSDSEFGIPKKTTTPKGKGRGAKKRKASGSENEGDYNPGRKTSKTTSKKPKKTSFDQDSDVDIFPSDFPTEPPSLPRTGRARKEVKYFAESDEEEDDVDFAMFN
Sequence of ATPase domain of topo IIα (P11388 1-453 limits assumed): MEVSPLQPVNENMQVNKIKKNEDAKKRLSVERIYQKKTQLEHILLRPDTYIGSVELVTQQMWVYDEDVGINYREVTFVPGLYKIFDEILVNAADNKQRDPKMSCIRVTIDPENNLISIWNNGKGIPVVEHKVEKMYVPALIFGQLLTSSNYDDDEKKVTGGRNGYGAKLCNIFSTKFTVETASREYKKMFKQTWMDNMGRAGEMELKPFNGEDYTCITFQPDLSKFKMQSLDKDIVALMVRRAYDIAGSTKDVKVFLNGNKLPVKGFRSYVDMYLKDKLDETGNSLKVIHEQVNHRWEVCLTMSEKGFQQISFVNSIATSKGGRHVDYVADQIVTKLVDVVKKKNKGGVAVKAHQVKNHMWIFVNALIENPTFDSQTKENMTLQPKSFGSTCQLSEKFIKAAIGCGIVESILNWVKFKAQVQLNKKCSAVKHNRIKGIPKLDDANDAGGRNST
T1 sequence (P11388 whole entry): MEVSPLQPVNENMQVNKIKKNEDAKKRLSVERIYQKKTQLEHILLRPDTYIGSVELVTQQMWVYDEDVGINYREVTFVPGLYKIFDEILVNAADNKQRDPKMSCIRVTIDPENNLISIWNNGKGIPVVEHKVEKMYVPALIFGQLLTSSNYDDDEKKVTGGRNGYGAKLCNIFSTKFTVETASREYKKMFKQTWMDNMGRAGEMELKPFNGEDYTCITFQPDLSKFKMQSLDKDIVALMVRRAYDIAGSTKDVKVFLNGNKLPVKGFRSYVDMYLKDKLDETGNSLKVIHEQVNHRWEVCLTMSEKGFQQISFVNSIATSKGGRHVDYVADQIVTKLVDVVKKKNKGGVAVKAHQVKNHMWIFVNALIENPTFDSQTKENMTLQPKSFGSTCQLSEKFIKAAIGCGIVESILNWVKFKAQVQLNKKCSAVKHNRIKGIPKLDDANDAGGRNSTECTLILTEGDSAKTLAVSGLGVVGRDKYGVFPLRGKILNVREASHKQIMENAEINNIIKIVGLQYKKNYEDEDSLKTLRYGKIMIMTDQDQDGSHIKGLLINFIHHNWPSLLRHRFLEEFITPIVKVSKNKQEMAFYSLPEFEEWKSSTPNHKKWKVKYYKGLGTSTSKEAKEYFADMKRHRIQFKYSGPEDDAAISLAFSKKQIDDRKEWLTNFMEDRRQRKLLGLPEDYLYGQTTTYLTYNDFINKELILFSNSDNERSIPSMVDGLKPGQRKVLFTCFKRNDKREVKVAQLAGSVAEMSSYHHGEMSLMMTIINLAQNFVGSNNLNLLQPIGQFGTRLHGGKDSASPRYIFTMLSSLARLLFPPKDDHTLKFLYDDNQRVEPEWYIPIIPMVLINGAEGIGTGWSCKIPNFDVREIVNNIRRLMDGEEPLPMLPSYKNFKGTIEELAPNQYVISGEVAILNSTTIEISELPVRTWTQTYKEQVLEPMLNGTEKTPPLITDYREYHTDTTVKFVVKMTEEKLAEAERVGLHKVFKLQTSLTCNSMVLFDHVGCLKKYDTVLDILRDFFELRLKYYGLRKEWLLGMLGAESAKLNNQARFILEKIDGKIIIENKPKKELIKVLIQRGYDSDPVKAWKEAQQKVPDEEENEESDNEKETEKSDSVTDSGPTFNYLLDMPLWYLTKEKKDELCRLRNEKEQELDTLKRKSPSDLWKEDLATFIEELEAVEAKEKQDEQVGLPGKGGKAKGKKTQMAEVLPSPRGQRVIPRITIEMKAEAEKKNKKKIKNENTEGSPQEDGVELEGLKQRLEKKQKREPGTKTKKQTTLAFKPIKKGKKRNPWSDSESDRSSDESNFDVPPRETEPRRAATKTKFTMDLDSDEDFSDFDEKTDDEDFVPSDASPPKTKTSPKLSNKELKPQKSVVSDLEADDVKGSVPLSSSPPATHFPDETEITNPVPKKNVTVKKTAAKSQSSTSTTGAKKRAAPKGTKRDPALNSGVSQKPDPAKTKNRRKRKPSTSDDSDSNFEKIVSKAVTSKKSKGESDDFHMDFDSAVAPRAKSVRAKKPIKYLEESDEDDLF
Sequence of human topo II (P11388 whole entry): as above

| IC50 (human topo IIα [4]) [µM] | IC50 (human topo IIβ) [µM] | interaction with the ATPase domain of topo IIα by STD NMR (in words) [6] | SMILES | solubility (in words) [1] | cytotoxic activity in NCI-60 (in words) [2] | unwinding / intercalation (in words) (wheatgerm topo I) | linear plasmid in the cleavage assay (in words) (human topo IIα [5]) | further results |
| --- | --- | --- | --- | --- | --- | --- | --- | --- |
|  |  |  | O=c1nc(SCc2cc(F)cc(C(F)(F)F)c2)nc(SCc2cccc(C(F)(F)F)c2)[nH]1 [Compound 34, 4-((3-Fluoro-5-(trifluoromethyl)benzyl)thio)− 6-((3-(trifluoromethyl)benzyl)thio)− 1,3,5-triazin-2(1 H)-one] | less soluble | did not exhibit cytotoxic activity |  |  |  |
| 7.7 ± 8.5 |  |  | O=c1nc(SCc2ccc(C(F)(F)F)cc2)nc(SCc2csc3ccc(Cl)cc23)[nH]1 [Compound 33, 6-(((5-Chlorobenzo[b]thiophen-3-yl)methyl)thio)−4-((4-(trifluoromethyl)benzyl)thio)−1,3,5-triazin-2(1H)-one] |  |  |  |  | IC50, topo IIα-mediated decatenation assay (human topo IIα [3]): single-digit micromolar range |
|  |  |  | COc1cc([C@@H]2c3cc4c(cc3[C@@H](O[C@@H]3O[C@@H]5CO[C@@H](C)O[C@H]5[C@H](O)[C@H]3O)[C@H]3COC(=O)[C@H]23)OCO4)cc(OC)c1O [Etoposide, etoposide, reference compound] |  |  | showed no signs of unfolding |  |  |
|  |  |  | O=c1nc(SCc2ccc(C(F)(F)F)cc2)nc(SCc2ccc3sccc3c2)[nH]1 [Compound 25, 6-((Benzo[b]thiophen-5-ylmethyl)thio)−4-((4-(trifluoromethyl)benzyl)thio)−1,3,5-triazin-2(1H)-one] |  | more diverse and potent cytotoxic effects |  |  | inhibition at 10 µM (U251): 80%; inhibition at 10 µM (SK-MEL-5): 89.5% |
|  |  |  | COc1cc(NS(C)(=O)=O)ccc1Nc1c2ccccc2nc2ccccc12 [mAMSA, reference compound] |  |  | showed intercalator-mediated effects at all 4 concentrations |  |  |
| 8.7 ± 7.3 | 8.3 ± 2.5 |  | O=c1nc(SCc2cc(F)cc(C(F)(F)F)c2)nc(SCc2csc3ccc(Cl)cc23)[nH]1 [Compound 32, 6-(((5-Chlorobenzo[b]thiophen-3-yl)methyl)thio)−4-((3-fluoro-5-(trifluoromethyl)benzyl)thio)−1,3,5-triazin-2(1H)-one] |  |  |  | higher even at lower concentrations | IC50, topo IIα-mediated decatenation assay (human topo IIα [3]): single-digit micromolar range |
|  | 10.6 ± 28.8 | confirmed the interaction | O=c1nc(SCc2cc(F)cc(C(F)(F)F)c2)nc(SCc2ccc3nc(Cl)ccc3c2)[nH]1 [Compound 30, 6-(((2-Chloroquinolin-6-yl)methyl)thio)−4-((3-fluoro-5-(trifluoromethyl)benzyl)thio)−1,3,5-triazin-2(1H)-one] | more soluble compared to the previous series; also recorded: more soluble compared to the benzyl-substituted analogues |  | inhibitors rather than intercalators | only a very weak increase in the linear plasmid at the highest concentration of 125 μM | IC50 (human topo IIα [3]): 12 ± 4.8 µM; linear product in the competitive cleavage assay (in words) (human topo IIα [7]): decreased the amount of linear product of the etoposide-topo IIα complex; mode of inhibition with respect to ATP (in words) (human topo II): ATP-competitive inhibition |
|  |  |  | CC(C)c1ccc(CSc2nc(SCc3ccc4sccc4c3)[nH]c(=O)n2)cc1 [Compound 26, 6-((Benzo[b]thiophen-5-ylmethyl)thio)−4-((4-isopropylbenzyl)thio)−1,3,5-triazin-2(1H)-one] |  | much lower compared to 24 and 25 |  |  |  |
|  |  | confirmed the interaction | O=c1nc(SCc2cc(F)cc(C(F)(F)F)c2)nc(SCc2ccc3nc(OCCN4CCOCC4)ccc3c2)[nH]1 [Compound 31, 4-((3-Fluoro-5-(trifluoromethyl)benzyl)thio)−6-(((2-(2-morpholinoethoxy)quinolin-6-yl)methyl)thio)−1,3,5-triazin-2(1H)-one] | more soluble compared to the previous series |  |  | no linear plasmid up to the measured concentration of 125 μM | IC50 (human topo IIα [3]): 18.5 ± 5.9 µM |

| SMILES | IC50 (human topo IIα [4]) [µM] | IC50 (human topo IIβ) [µM] | interaction with the ATPase domain of topo IIα by STD NMR (in words) [6] | solubility (in words) [1] | cytotoxic activity in NCI-60 (in words) [2] | unwinding / intercalation (in words) (wheatgerm topo I) | linear plasmid in the cleavage assay (in words) (human topo IIα [5]) | further results |
| --- | --- | --- | --- | --- | --- | --- | --- | --- |
| Cc1nc(CSc2nc(SCc3ccc(C(C)C)cc3)nc(=O)[nH]2)cs1 [Compound 37, 4-((4-Isopropylbenzyl)thio)−6-(((2-methylthiazol-4-yl)methyl)thio)−1,3,5-triazin-2(1H)-one] | 108 ± 3.8 | 16 ± 39 | confirmed its interaction with the ATPase domain |  | did not exhibit cytotoxic activity | inhibitors rather than intercalators | only a very weak increase in the linear plasmid at the highest concentration of 125 μM |  |
